Test results published in ChEMBL document CHEMBL1139591, “Synthesis and antibacterial activity of dihydro-1,2-oxazine and 2-pyrazoline oxazolidinones: novel analogs of linezolid” (2005).
Values after ≈ are worked out from the molar mass of the structure shown.

Tests used:
Assay type in all cases: functional
Enterococcus faecium = test: Minimum inhibitory concentration against Enterococcus faecium A24885
Summary of the method: (§1)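 Broth microdilution per NCCLS guidance in Mueller-Hinton medium; final inoculum about 5×10^5 cfu/mL; plates incubated 18 h at 35 °C in ambient air. MIC taken as the lowest drug concentration preventing visible growth, in µg/mL.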

Staphylococcus aureus [1] = test: Minimum inhibitory concentration against homogeneously methicillin-resistant Staphylococcus aureus A27223
Summary of the method: (§2)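 Broth microdilution per NCCLS guidance in Mueller-Hinton medium. Final inoculum about 5×10^5 cfu/mL. Plates incubated at 35 °C for 18 h in ambient air. MIC taken as the lowest drug concentration that prevented visible growth.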

Staphylococcus aureus [2] = test: Minimum inhibitory concentration against heterogeneously methicillin-resistant Staphylococcus aureus A27218; summary of the method: as §2
Staphylococcus aureus [3] = test: Minimum inhibitory concentration against Staphylococcus aureus A15090; summary of the method: as §2
Streptococcus pneumoniae = test: Minimum inhibitory concentration against Streptococcus pneumoniae A9585
Summary of the method: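 Broth microdilution following NCCLS recommendations, using Todd Hewitt broth for streptococci; final inoculum approx. 5×10^5 cfu/mL; incubation 35 °C for 18 h in 5% CO₂. MIC read as the lowest drug concentration preventing growth, µg/mL.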

Enterococcus faecalis = test: Minimum inhibitory concentration against Enterococcus faecalis A20688; summary of the method: as §1
Staphylococcus aureus [4] = test: Minimum inhibitory concentration against homogeneously methicillin-resistant Staphylococcus aureus A27223 in the presence of 50% calf serum
Summary of the method: (§3)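 Broth microdilution per NCCLS guidance in Mueller-Hinton medium supplemented with 50% calf serum. Final inoculum about 5×10^5 cfu/mL. Incubated at 35 °C for 18 h in ambient air. MIC read as the lowest drug concentration that prevented visible growth.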

Staphylococcus aureus [5] = test: Minimum inhibitory concentration against Staphylococcus aureus A15090 in the presence of 50% calf serum; summary of the method: as §3
Staphylococcus aureus [6] = test: Minimum inhibitory concentration against heterogeneously methicillin-resistant Staphylococcus aureus A27218 in the presence of 50% calf serum; summary of the method: as §3

Compound | MIC (Enterococcus faecium) [µg/mL] | MIC (Staphylococcus aureus [1]) [µg/mL] | MIC (Staphylococcus aureus [2]) [µg/mL] | MIC (Staphylococcus aureus [3]) [µg/mL] | MIC (Streptococcus pneumoniae) [µg/mL] | MIC (Enterococcus faecalis) [µg/mL] | MIC (Staphylococcus aureus [4]) [µg/mL] | MIC (Staphylococcus aureus [5]) [µg/mL] | MIC (Staphylococcus aureus [6]) [µg/mL]
CC(=O)NC[C@H]1CN(c2ccc(N=O)cc2)C(=O)O1 | 2 (≈ 7.6 µM) | 1 (≈ 3.8 µM) | 2 (≈ 7.6 µM) | 2 (≈ 7.6 µM) | 1 (≈ 3.8 µM) | 4 (≈ 15.2 µM) |  |  | 
CC(=O)NC[C@H]1CN(c2ccc(N3CCCCN3C(C)=O)c(F)c2)C(=O)O1 | 32 (≈ 84.6 µM) | 16 (≈ 42.3 µM) | 32 (≈ 84.6 µM) | 32 (≈ 84.6 µM) | 4 (≈ 10.6 µM) | 32 (≈ 84.6 µM) |  |  | 
CC(=O)NC[C@H]1CN(c2ccc(N3CCC=N3)c(F)c2)C(=O)O1 | 4 (≈ 12.5 µM) | 1 (≈ 3.12 µM) | 1 (≈ 3.12 µM) | 1 (≈ 3.12 µM) | 1 (≈ 3.12 µM) | 2 (≈ 6.24 µM) | 1 | 1 | 1
CC(=O)NC[C@H]1CN(c2ccc(N3CC(C)=C(C)CO3)cc2)C(=O)O1 | 8 (≈ 23.2 µM) | 4 (≈ 11.6 µM) | 8 (≈ 23.2 µM) | 4 (≈ 11.6 µM) | 8 (≈ 23.2 µM) | 16 (≈ 46.3 µM) |  |  | 
CC(=O)NC[C@H]1CN(c2ccc(N3OC4C=CC3CC4)cc2)C(=O)O1 (stereo not given in full) | 16 (≈ 46.6 µM) | 4 (≈ 11.6 µM) | 8 (≈ 23.3 µM) | 16 (≈ 46.6 µM) | 16 (≈ 46.6 µM) | 32 (≈ 93.2 µM) |  |  | 
CC(=O)NC[C@H]1CN(c2ccc(N3CCN(C(=O)CO)CC3)c(F)c2)C(=O)O1 [EPEREZOLID] | 2 (≈ 5.07 µM) | 1 (≈ 2.54 µM) | 1 (≈ 2.54 µM) | 1 (≈ 2.54 µM) | 0.5 (≈ 1.27 µM) | 2 (≈ 5.07 µM) |  |  | 
CC(=O)NC[C@H]1CN(c2ccc(N3CC=CCO3)cc2)C(=O)O1 | 2 (≈ 6.3 µM) | 1 (≈ 3.15 µM) | 2 (≈ 6.3 µM) | 1 (≈ 3.15 µM) | 2 (≈ 6.3 µM) | 4 (≈ 12.6 µM) | 1 | 1 | 2
CC(=O)NC[C@H]1CN(c2ccc(N3CCCN3C(C)=O)c(F)c2)C(=O)O1 | 32 (≈ 87.8 µM) | 16 (≈ 43.9 µM) | 32 (≈ 87.8 µM) | 32 (≈ 87.8 µM) | 0.5 (≈ 1.37 µM) | 32 (≈ 87.8 µM) |  |  | 
CC(=O)NC[C@H]1CN(c2ccc(N3CCOCC3)c(F)c2)C(=O)O1 [LINEZOLID] | 2 (≈ 5.93 µM) |  |  | 1 (≈ 2.96 µM) |  |  |  |  | 
CC(=O)NC[C@H]1CN(c2ccc([N+](=O)[O-])c(F)c2)C(=O)O1 | > 128 | 128 (≈ 431 µM) | 128 (≈ 431 µM) | > 128 | 64 (≈ 215 µM) | > 128 |  |  | 
CC(=O)NC[C@H]1CN(c2ccc(NO)cc2)C(=O)O1 | 4 (≈ 15.1 µM) | 2 (≈ 7.54 µM) | 4 (≈ 15.1 µM) | 0.5 (≈ 1.88 µM) | 4 (≈ 15.1 µM) | 8 (≈ 30.2 µM) |  |  | 
CC(=O)NC[C@H]1CN(c2ccc(N)cc2)C(=O)O1 | 128 (≈ 513 µM) | 64 (≈ 257 µM) | 128 (≈ 513 µM) | 16 (≈ 64.2 µM) | 16 (≈ 64.2 µM) | 128 (≈ 513 µM) |  |  | 
CC(=O)NC[C@H]1CN(c2ccc([N+](=O)[O-])cc2)C(=O)O1 | 4 (≈ 14.3 µM) | 1 (≈ 3.58 µM) | 2 (≈ 7.16 µM) | 0.5 (≈ 1.79 µM) | 2 (≈ 7.16 µM) | 4 (≈ 14.3 µM) |  |  | 
